Experimental data from ChEMBL document CHEMBL1765036, “Small-molecule ligands of methyl-lysine binding proteins” (J Med Chem, 2011).

Assays:
[1] = target: T1, Lethal(3)malignant brain tumor-like protein 4 (Homo sapiens, UniProt Q8NA19); assay: Binding affinity to L3MBTL4 by chemiluminescent assay
T1 sequence (Q8NA19 whole entry): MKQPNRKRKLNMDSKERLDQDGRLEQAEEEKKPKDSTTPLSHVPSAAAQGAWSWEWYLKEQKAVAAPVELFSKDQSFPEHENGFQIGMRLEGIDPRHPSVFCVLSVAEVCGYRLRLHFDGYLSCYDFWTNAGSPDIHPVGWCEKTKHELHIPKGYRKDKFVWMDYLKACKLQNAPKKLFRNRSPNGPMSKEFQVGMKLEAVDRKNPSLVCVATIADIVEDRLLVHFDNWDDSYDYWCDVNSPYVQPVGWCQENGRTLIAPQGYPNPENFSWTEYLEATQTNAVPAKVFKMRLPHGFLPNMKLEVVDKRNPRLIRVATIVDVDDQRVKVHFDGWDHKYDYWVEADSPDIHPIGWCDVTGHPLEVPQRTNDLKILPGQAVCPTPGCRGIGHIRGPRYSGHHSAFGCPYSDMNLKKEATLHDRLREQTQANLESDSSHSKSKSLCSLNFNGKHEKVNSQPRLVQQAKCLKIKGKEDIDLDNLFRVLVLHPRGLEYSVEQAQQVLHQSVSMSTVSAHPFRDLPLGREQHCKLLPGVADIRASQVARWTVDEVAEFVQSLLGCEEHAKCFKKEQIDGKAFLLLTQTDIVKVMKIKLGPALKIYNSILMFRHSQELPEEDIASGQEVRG
How it was run: (§1)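 AlphaScreen bead-based chemiluminescent proximity assay measuring antagonism of methylated histone peptide binding to the MBT/methyl-lysine reader domain. The peptide is H3K9Me1, the same one used as FAM-labelled probe (H3 residues 1-15, monomethyl K9) in the FP assay. A separate counterscreen was run for compound interference with the assay signal.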

[2] = target: T2, Scm-like with four MBT domains protein 1 (Homo sapiens, UniProt Q9UHJ3); assay: Binding affinity to human SFMBT by chemiluminescent assay; how it was run: as §1
T2 sequence (Q9UHJ3 whole entry): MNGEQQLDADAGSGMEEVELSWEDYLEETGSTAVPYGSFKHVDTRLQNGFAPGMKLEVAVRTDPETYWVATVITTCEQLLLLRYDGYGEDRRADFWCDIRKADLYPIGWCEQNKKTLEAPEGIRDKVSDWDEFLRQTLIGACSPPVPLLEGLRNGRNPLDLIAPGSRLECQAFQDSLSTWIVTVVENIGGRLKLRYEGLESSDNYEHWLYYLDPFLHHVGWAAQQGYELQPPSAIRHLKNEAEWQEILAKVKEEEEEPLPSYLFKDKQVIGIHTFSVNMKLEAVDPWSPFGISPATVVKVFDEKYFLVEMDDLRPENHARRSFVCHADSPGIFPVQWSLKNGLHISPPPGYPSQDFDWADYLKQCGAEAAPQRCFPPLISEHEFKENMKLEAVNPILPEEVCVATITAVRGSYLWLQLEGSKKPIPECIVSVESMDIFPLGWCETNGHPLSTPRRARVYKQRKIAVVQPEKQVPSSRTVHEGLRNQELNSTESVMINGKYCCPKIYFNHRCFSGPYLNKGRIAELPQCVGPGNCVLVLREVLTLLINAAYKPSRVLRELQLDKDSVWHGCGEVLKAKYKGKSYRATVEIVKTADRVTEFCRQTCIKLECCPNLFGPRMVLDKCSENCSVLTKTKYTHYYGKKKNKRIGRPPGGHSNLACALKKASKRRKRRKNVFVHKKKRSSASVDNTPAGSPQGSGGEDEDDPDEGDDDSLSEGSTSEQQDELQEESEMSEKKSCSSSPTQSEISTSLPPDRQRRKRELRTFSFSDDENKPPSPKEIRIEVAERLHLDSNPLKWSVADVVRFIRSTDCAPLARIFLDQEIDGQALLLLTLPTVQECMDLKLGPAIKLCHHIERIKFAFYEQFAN

[3] = target: MBT domain-containing protein 1 (Homo sapiens, UniProt Q05BQ5); assay: Binding affinity to MBTD1 by chemiluminescent assay; how it was run: as §1
Chain of MBT domain-containing protein 1 (Q05BQ5 whole entry, the tested form may be a part): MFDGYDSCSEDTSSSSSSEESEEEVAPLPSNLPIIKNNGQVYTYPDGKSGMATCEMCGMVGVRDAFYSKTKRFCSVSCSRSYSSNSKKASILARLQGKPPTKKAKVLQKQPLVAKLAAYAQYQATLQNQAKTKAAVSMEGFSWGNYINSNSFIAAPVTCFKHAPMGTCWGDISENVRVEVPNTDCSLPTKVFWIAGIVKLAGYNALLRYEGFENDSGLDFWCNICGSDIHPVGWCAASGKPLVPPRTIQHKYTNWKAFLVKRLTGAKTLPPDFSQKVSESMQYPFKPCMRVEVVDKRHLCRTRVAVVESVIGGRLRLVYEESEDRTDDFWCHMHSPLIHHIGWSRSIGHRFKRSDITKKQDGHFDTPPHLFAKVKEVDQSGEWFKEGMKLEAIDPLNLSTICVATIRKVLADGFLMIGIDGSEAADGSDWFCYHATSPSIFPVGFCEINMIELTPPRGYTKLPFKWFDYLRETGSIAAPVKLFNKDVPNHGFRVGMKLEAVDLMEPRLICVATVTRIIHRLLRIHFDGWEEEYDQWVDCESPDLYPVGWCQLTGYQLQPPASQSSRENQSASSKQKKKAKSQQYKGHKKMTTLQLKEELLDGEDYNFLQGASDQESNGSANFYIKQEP

[4] = target: PHD finger protein 13 (Homo sapiens, UniProt Q86YI8); assay: Binding affinity to PHF13 by chemiluminescent assay; how it was run: as §1
Chain of PHD finger protein 13 (Q86YI8 whole entry): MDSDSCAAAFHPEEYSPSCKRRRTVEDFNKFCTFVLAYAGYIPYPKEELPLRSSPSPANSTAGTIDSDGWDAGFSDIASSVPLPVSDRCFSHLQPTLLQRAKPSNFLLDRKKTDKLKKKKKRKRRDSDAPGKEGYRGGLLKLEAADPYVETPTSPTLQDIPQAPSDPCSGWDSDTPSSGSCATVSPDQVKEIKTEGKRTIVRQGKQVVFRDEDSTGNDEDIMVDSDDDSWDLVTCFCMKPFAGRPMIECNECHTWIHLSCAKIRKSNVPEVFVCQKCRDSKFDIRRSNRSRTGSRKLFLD

[5] = target: T3, Chromobox protein homolog 7 (Homo sapiens, UniProt O95931); assay: Binding affinity to CBX7 by chemiluminescent assay; how it was run: as §1
T3 sequence (O95931 whole entry): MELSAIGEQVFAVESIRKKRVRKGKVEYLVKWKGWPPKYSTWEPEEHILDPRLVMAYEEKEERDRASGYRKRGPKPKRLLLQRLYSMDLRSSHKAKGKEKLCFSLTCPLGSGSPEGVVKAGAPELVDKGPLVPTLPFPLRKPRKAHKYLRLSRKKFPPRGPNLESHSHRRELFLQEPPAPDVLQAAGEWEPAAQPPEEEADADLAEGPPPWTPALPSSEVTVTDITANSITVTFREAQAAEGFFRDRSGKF

[6] = target: T4, Lethal(3)malignant brain tumor-like protein 3 (Homo sapiens, UniProt Q96JM7); assay: Binding affinity to L3MBTL3 by chemiluminescent assay; how it was run: as §1
T4 sequence (Q96JM7 whole entry): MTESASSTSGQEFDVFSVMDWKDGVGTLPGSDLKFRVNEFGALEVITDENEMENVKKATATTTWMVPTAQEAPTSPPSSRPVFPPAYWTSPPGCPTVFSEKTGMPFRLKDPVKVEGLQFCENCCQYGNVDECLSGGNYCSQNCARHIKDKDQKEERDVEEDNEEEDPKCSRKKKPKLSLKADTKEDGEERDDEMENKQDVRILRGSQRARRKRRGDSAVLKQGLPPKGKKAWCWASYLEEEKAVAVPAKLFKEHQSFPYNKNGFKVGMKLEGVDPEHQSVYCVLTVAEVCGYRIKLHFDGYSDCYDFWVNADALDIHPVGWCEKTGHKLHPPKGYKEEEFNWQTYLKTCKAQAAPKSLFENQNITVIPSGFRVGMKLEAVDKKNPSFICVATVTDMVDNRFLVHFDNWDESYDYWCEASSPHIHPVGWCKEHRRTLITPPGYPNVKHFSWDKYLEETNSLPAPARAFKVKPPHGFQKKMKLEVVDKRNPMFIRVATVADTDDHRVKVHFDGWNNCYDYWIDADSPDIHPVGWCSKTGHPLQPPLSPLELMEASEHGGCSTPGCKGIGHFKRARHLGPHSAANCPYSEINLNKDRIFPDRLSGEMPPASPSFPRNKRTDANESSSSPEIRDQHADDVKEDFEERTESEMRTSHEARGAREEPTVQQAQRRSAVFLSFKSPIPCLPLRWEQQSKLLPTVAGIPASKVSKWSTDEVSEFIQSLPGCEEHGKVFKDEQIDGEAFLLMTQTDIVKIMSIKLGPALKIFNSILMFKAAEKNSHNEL

Row | Structure (SMILES) | IC50 ([1]; read-out: IC50) | IC50 [2] | IC50 [3] | IC50 [4] | IC50 [5] | IC50 [6] | IC50 [1] | IC50 ([4]; read-out: IC50)
1 | O=C(c1cncc(Br)c1)N1CCC(N2CCCC2)CC1 | 69 µM | Not Active | Not Active | Not Active | Not Active | 35 µM | – | –
2 | O=C(NCCCCCN1CCCC1)c1cncc(Br)c1 | – | Not Active | Not Active | – | Not Active | 28 µM | Not Active | 48 µM
